Source: PubChem
bIAP activator = increases bovine intestinal alkaline phosphatase activity; 200,000 tested, 0.17% active; purified bovine IAP, CDP-star luminescence, 30 min; stronger effect = higher value; fold of DMSO-control signal, blank-subtracted; activation factor at 20 µM;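 active = activation factor of 2 or more at 20 µM, a signal rise over negative controls twice the positive control's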
hIAP act = increases human intestinal alkaline phosphatase activity | activation factor at 10 µM | 330,000 tested, 0.16% active | purified human IAP, CDP-Star luminescence, 30 min; stronger effect = higher value; 1 = vehicle-only enzyme, 0 = enzyme-free background | P09923 | AID 2524;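 active = activation factor of the enzyme at least 2-fold when tested at 20 µM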
Target sequence (P09923 whole entry, looked up): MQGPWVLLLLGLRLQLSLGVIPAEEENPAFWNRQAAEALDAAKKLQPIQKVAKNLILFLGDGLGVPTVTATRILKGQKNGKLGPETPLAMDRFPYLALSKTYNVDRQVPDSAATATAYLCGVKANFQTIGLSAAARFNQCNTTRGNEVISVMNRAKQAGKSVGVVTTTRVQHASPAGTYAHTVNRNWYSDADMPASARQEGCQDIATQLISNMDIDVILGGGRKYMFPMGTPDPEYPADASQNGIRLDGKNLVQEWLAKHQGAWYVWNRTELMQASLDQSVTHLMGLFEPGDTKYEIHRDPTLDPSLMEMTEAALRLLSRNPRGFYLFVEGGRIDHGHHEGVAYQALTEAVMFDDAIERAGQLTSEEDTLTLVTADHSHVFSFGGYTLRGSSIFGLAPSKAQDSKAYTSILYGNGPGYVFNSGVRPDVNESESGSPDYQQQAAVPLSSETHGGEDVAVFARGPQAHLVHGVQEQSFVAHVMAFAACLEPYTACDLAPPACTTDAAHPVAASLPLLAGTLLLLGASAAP
hIAP block = blocks human intestinal alkaline phosphatase | 330,000 tested, 0.12% active | P09923 | purified IAP, CDP-Star luminescence, 30 min | inhibition, % at 10 µM;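 active = inhibition reaching a set limit with compound at 10 µM in the primary screen, cut at about 35% in these data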
mIAP act = mouse IAP activation; muIAP, CDP-Star luminescence, 30 min; stronger effect = higher value; 1 = vehicle-only enzyme signal, 0 = enzyme-free wells; 330,000 tested, 0.24% active; activation factor at 10 µM;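 active = activation factor of at least 2 at 20 µM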
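Assay system: mouse IAP enzyme; Reagent: CDP-Star chemiluminescent phosphatase substrate; Compound: DMSO-dissolved test compounds; Incubation: 30 min, room temperature; Technique: luminescence from enzymatic CDP-Star hydrolysis; Controls: DMSO-only wells and no-enzyme negative control.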
bIAP inh = intestinal alkaline phosphatase (bovine) inhibition. purified bovine IAP, CDP-star luminescence, 30 min. inhibition, % at 20 µM. 190,000 tested, under 10 active. AID 1019;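 active = over 50% inhibition of intestinal alkaline phosphatase at 20 µM in the single-dose screen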
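System: purified bovine intestinal alkaline phosphatase (IAP) enzyme; Input: IAP diluted 1/65,000,000 in the well; Measured by: CDP-star luminescence signal; Compound dosing: 20 µM single dose; Incubation: 30 min reaction at room temperature.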
mIAP block = blocks mouse intestinal alkaline phosphatase; purified mouse IAP, CDP-Star luminescence, 30 min; inhibition, % at 10 µM; 330,000 tested, 0.2% active;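 active = inhibition of at least 40% at 10 µM in the primary screen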
hIAP act confirm = human IAP activation confirmation; shares compounds with hIAP act; purified IAP, CDP-Star luminescence, 30 min; stronger effect = lower value; activation (%Activity, negative = activation), % at 8.3 µM; 880 tested, 10% active;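 active = at least twofold enzyme activation in any of six single-dose repeats, which the averaged readout prints as negative percent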
Hits are given with their value. This is a sample that favours compounds with a hit; in the whole collection about 0.72% have one here.

Screening CCCCN1C(=O)/C(=C/C=C2\SCCN2C)SC1=S returned bIAP activator inactive, hIAP act inactive, hIAP block 44, mIAP act inactive, bIAP inh inactive, mIAP block inactive and hIAP act confirm inactive.
`CCC(C)c1ccc(NC(=S)N2CCN(S(C)(=O)=O)CC2)cc1` (stereo unspecified) gave hIAP act inactive, hIAP block inactive, mIAP act inactive and mIAP block inactive.
Screening Cc1cc(Cl)cc(C)c1OCCCCn1ccnc1 returned bIAP activator inactive, hIAP act inactive, hIAP block inactive, mIAP act inactive, bIAP inh inactive and mIAP block inactive.
O=C(c1cc(-c2ccncc2)nc2ccccc12)N1CCN(S(=O)(=O)/C=C/c2ccccc2)CC1 was read as bIAP activator inactive, hIAP act inactive, hIAP block inactive, mIAP act inactive, bIAP inh inactive and mIAP block inactive.
CC(=O)Nc1ccc(S(=O)(=O)NCC(=O)OCC(=O)N2CC(C)OC(C)C2)cc1 (stereo unspecified) was read as hIAP act inactive, hIAP block inactive, mIAP act inactive and mIAP block inactive.
For COc1ccccc1NC(=O)C1CCN(C(=O)c2ccco2)CC1 the results were hIAP act inactive, hIAP block inactive, mIAP act inactive and mIAP block inactive.
O=C(NNc1nc(=O)c2cccnc2s1)c1ccccc1O was read as bIAP activator inactive, hIAP act 2.9, hIAP block inactive, mIAP act inactive, bIAP inh inactive, mIAP block inactive and hIAP act confirm inactive.
`O=C(NNc1ncnc2c1cnn2-c1cccc(Cl)c1)c1ccco1` gave hIAP act 3.4, hIAP block inactive, mIAP act inactive, mIAP block inactive and hIAP act confirm inactive.
O=S(=O)(Nc1nc2ccccc2nc1NCc1ccco1)c1ccc(Cl)cc1 was read as bIAP activator inactive, hIAP act inactive, hIAP block inactive, mIAP act inactive, bIAP inh inactive and mIAP block inactive.
`CN1[C@@H]2CCC[C@H]1CC(NC(=O)c1nn(C)c3ccccc13)C2` (stereo partly specified) gave hIAP act inactive, hIAP block inactive, mIAP act inactive and mIAP block inactive.
For CSc1ccccc1NC(=O)CN(C)CC(=O)c1c(C)[nH]c2ccccc12 the results were hIAP act inactive, hIAP block inactive, mIAP act inactive and mIAP block inactive.
Screening Cc1ccc(-n2ncc3c(NNC(=O)c4ccco4)ncnc32)cc1C returned hIAP act 2.5, hIAP block inactive, mIAP act inactive, mIAP block inactive and hIAP act confirm inactive.
For O=C(CSc1ncn[nH]1)NCCc1ccccc1 the results were bIAP activator inactive, hIAP act 2.6, hIAP block inactive, mIAP act inactive, bIAP inh inactive, mIAP block inactive and hIAP act confirm -113.
Screening O=C(N/N=C/c1ccco1)c1cc(-c2ccc(Cl)s2)[nH]n1 returned bIAP activator inactive, hIAP act 2, hIAP block inactive, mIAP act inactive, bIAP inh inactive, mIAP block inactive and hIAP act confirm inactive.
Screening CN1CCS/C1=C/C=C1\SC(=S)N(CC(=O)O)C1=O returned bIAP activator inactive, hIAP act inactive, hIAP block inactive, mIAP act inactive and mIAP block inactive.
For O=C(COc1ccccc1Cl)N1CCN(c2ccc([N+](=O)[O-])c(N3CCCCC3)c2)CC1 the results were bIAP activator inactive, hIAP act 2.1, hIAP block inactive, mIAP act inactive, bIAP inh inactive, mIAP block inactive and hIAP act confirm -61.
`CSc1nc(-c2ccco2)nn1S(=O)(=O)c1ccccc1` gave bIAP activator inactive, hIAP act inactive, hIAP block inactive, mIAP act inactive, bIAP inh inactive and mIAP block inactive.
`COc1ccccc1C1=NN(C2=NN=C(N)Cc3ncnn32)C(O)(C(F)(F)F)C1` (stereo unspecified) gave bIAP activator inactive, hIAP act 2.8, hIAP block inactive, mIAP act inactive, bIAP inh inactive, mIAP block inactive and hIAP act confirm inactive.
For COc1ccc(CNC(=O)c2csc(Cc3ccccc3)n2)cc1 the results were bIAP activator inactive, hIAP act 2, hIAP block inactive, mIAP act inactive, bIAP inh inactive, mIAP block inactive and hIAP act confirm inactive.
`O=C(Cc1coc2ccc3ccccc3c12)Nc1nccs1` gave bIAP activator inactive, hIAP act inactive, hIAP block inactive, mIAP act inactive, bIAP inh inactive and mIAP block inactive.
Screening O=C(Nc1ccc(Cl)cc1)c1nc[nH]c1C(=O)NCCCNC(=O)c1[nH]cnc1C(=O)Nc1ccc(Cl)cc1 returned hIAP act 2.1, hIAP block inactive, mIAP act inactive, mIAP block inactive and hIAP act confirm inactive.
CCOC(=O)n1cc(-c2cnc(CNC(=O)C(C)(c3ccccc3)c3ccccc3)o2)c2ccccc21 was read as bIAP activator inactive, hIAP act inactive, hIAP block inactive, mIAP act inactive, bIAP inh inactive and mIAP block inactive.
COC1=CC(=Cc2c(N)n3nc(CC(=O)N4CCOCC4)sc3nc2=O)C=C(OC)C1=O was read as hIAP act inactive, hIAP block 42, mIAP act inactive, mIAP block inactive and hIAP act confirm inactive.
Cc1ccc(C2CC2C(=O)NNC(=S)Nc2ccc(Cl)cc2)cc1 (stereo unspecified) was read as bIAP activator inactive, hIAP act 2.4, hIAP block inactive, mIAP act inactive, bIAP inh inactive, mIAP block inactive and hIAP act confirm inactive.
For CS(=O)(=O)c1ccc(C(=O)NNC(=O)c2cc(-c3ccccc3)n[nH]2)cc1 the results were hIAP act inactive, hIAP block 51, mIAP act inactive, mIAP block inactive and hIAP act confirm inactive.
Screening COc1ccccc1CNC(=O)CN1C(=O)NC2(CCCC2)C1=O returned hIAP act inactive, hIAP block inactive, mIAP act inactive and mIAP block inactive.
Screening COc1cc(NC(=O)COC(C)=O)cc(OC)c1OC returned bIAP activator inactive, hIAP act inactive, hIAP block inactive, mIAP act inactive, bIAP inh inactive and mIAP block inactive.
`Cc1cc(C(=O)Nc2ccccc2Cl)c2ccccc2n1` gave hIAP act inactive, hIAP block 38, mIAP act inactive, mIAP block inactive and hIAP act confirm inactive.
`Cc1nn(C)c(C(=O)NNC(=S)NCc2ccccc2)c1Cl` gave hIAP act 2, hIAP block inactive, mIAP act inactive, mIAP block inactive and hIAP act confirm -141.
COCCN(C(=O)CSc1cc(C)c2ccccc2n1)c1c(N)n(CC(C)C)c(=O)[nH]c1=O was read as hIAP act inactive, hIAP block inactive, mIAP act inactive and mIAP block inactive.
`CN(C)c1ccc(NC(=O)Nc2csc3ccccc23)cc1` gave hIAP act inactive, hIAP block inactive, mIAP act inactive, mIAP block inactive and hIAP act confirm inactive.
